Assay outcomes as filed in PubChem BioAssay.
Only some compounds are listed: those with a hit (about 4.1% of all), similar ones and a draw of the others.
APP 5'UTR act – activates APP 5'UTR luciferase reporter. SH-SY5Y APP 5'UTR luciferase reporter, luminescence; zero percent = DMSO vehicle wells. activation, % at 2 µM. 1% of 190,000 active. AID 1276;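 active means activation above a set limit, based on mean plus 3 SD of controls, cut at about 140% in these data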
FLuc inhib CS – Photinus pyralis luciferase inhibition counter-screen. P08659. ATPLite firefly luciferase biochemical luminescence, 10 min. AID 1006. inhibition, % at 10 µM. 1.5% of 200,000 active;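 active means inhibition above about 50% when tested at 10 µM, limit read from the data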
Target sequence (P08659 whole entry, looked up): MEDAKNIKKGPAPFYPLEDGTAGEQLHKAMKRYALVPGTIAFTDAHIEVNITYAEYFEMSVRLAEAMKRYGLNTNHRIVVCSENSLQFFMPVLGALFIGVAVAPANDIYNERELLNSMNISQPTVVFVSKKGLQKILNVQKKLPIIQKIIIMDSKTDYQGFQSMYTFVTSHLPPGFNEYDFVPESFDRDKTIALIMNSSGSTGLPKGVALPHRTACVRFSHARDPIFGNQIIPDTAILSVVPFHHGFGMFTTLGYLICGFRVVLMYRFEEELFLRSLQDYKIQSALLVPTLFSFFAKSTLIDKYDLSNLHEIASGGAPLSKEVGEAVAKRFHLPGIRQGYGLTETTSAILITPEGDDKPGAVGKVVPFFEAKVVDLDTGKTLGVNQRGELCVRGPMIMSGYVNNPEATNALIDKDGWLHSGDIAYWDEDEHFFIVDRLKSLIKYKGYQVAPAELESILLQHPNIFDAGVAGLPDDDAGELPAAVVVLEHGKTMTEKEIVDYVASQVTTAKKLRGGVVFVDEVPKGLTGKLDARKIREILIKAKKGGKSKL
STAT1 activator – increases IFN-gamma driven STAT1 reporter signal | NIH 3T3 STAT1-luciferase reporter, luminescence; 100% = IFN-gamma alone, no compound | activation (% of control), % at 5.5 µM | 2.6% of 200,000 active | AID 932;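 active means activation above the screen-wide mean activation plus 3 SD, cut at about 130% in these data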
NF-kB neuron act – NF-kB expression increase, human neuronal cells; NF-kB reporter expression; hits give high values; fold change at 12.5 µM; 1.6% of 190,000 active; AID 1239; in the data active means fold change above about 3.3
FLuc stim CS – affects firefly luciferase, flagging false hits in luciferase stimulation screens. ATPlite luciferase biochemical, luminescence, 10 min; 0 = ATP-free wells, 1 = DMSO control. P08659. activation factor at 10 µM. 200,000 tested, under 10 active. AID 1027;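 active means luciferase activation factor, scaled between plate controls, of at least 2 with compound at 10 µM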
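Material: luciferase plus luciferin reagent, cell-free. Medium: PBS buffer for ATP. Also added: ATP substrate, dispensed from a 10.24 µM working solution in PBS. Doses: test compounds dosed from 2 mM stocks in 100% DMSO. Incubation: 10 min post-reagent at room temperature. Technique: light output (luminescence). Read-out basis: luminescence gain marking luciferase activators.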
Numbers stand for hits.

For COc1ccc(/C=C/C(=O)c2ccccn2)cc1 the results were APP 5'UTR act inactive, FLuc inhib CS 96, STAT1 activator inactive, NF-kB neuron act inactive and FLuc stim CS inactive.
Screening COc1ccc(Cc2[nH]n3c(=O)c(Cl)c(C)nc3c2-c2ccccc2)cc1 returned APP 5'UTR act inactive, FLuc inhib CS inactive, STAT1 activator inactive, NF-kB neuron act inactive and FLuc stim CS inactive.
`COc1ccc(/C=C(\NC(=O)c2ccccc2Cl)C(=O)NCCCC(=O)O)cc1` gave APP 5'UTR act inactive, FLuc inhib CS inactive, STAT1 activator inactive, NF-kB neuron act inactive and FLuc stim CS inactive.
`S=C(Nc1ccc(Cl)c(Cl)c1)N1CCOCC1` gave APP 5'UTR act inactive, FLuc inhib CS inactive, STAT1 activator inactive, NF-kB neuron act inactive and FLuc stim CS inactive.
Screening Cc1cc(C)c2c(N)c(C(=O)Nc3nccs3)sc2n1 returned APP 5'UTR act inactive, FLuc inhib CS 94, STAT1 activator inactive, NF-kB neuron act inactive and FLuc stim CS inactive.
COc1ccc(NC(=O)c2ccc(Br)o2)cc1 was read as APP 5'UTR act inactive, FLuc inhib CS inactive, STAT1 activator inactive, NF-kB neuron act inactive and FLuc stim CS inactive.
COC(=O)CNc1c(-c2ccccn2)nc2ccc(Br)cn12 was read as APP 5'UTR act inactive, FLuc inhib CS 77.0, STAT1 activator 149.5, NF-kB neuron act inactive and FLuc stim CS inactive.
COCCn1c(SCc2cc(=O)n3cc(C)ccc3n2)nc2ccccc2c1=O was read as APP 5'UTR act inactive, FLuc inhib CS inactive, STAT1 activator inactive, NF-kB neuron act inactive and FLuc stim CS inactive.
Screening COc1ccc(C(=O)Nc2cc3c(cc2Cl)OCCCO3)cc1 returned APP 5'UTR act inactive, FLuc inhib CS inactive, STAT1 activator 137, NF-kB neuron act 4.3 and FLuc stim CS inactive.
CN1C(=O)/C(=C2\SC(N3CCCCCC3)=NC2=O)c2ccccc21 was read as APP 5'UTR act inactive, FLuc inhib CS 79, STAT1 activator inactive, NF-kB neuron act inactive and FLuc stim CS inactive.
For Cc1c(/C=N\NC(=O)c2ccc(F)cc2)cnn1C the results were APP 5'UTR act inactive, FLuc inhib CS inactive, STAT1 activator inactive, NF-kB neuron act inactive and FLuc stim CS inactive.
`CC(=O)c1cnn(-c2nc3c(C)cccc3s2)c1C` gave APP 5'UTR act inactive, FLuc inhib CS inactive, STAT1 activator inactive, NF-kB neuron act 3.85 and FLuc stim CS inactive.
For CCC(=O)N1CCN(c2ccc(NC(=O)c3ccc(-c4ccccc4)cc3)cc2)CC1 the results were APP 5'UTR act inactive, FLuc inhib CS inactive, STAT1 activator inactive, NF-kB neuron act inactive and FLuc stim CS inactive.
Screening CCOC(=O)C1(CCCc2ccccc2)CCN(Cc2cn(CC)nc2C)CC1 returned APP 5'UTR act inactive, FLuc inhib CS inactive, STAT1 activator inactive, NF-kB neuron act inactive and FLuc stim CS inactive.
Screening COc1ccc(-c2ccc(SCC(=O)Nc3nnc(C)s3)nn2)cc1 returned APP 5'UTR act inactive, FLuc inhib CS 64, STAT1 activator inactive, NF-kB neuron act inactive and FLuc stim CS inactive.
`COc1ccc(NC(=O)/C(C#N)=C\c2ccc(N3CCOCC3)o2)cc1` gave APP 5'UTR act inactive, FLuc inhib CS 84, STAT1 activator inactive, NF-kB neuron act inactive and FLuc stim CS inactive.
COc1ccc(CCN(Cc2cc3cccc(C)c3n3nnnc23)C(=O)c2ccncc2)cc1OC was read as APP 5'UTR act inactive, FLuc inhib CS inactive, STAT1 activator inactive, NF-kB neuron act inactive and FLuc stim CS inactive.
Screening COc1ccc(C(=O)O/N=C2\CCS(=O)(=O)c3sccc32)cc1 returned APP 5'UTR act inactive, FLuc inhib CS inactive, STAT1 activator inactive, NF-kB neuron act inactive and FLuc stim CS inactive.
c1ccc(CCNc2nc(-c3ccccn3)cs2)cc1 was read as APP 5'UTR act inactive, FLuc inhib CS inactive, STAT1 activator 142.4, NF-kB neuron act 4.1 and FLuc stim CS inactive.
`CC(C)n1cc(NC(=O)c2cc(-c3ccccc3)on2)cn1` gave APP 5'UTR act inactive, FLuc inhib CS inactive, STAT1 activator 131, NF-kB neuron act inactive and FLuc stim CS inactive.
NC(=O)c1c(NC(=O)c2ccco2)sc2c1CCC2 was read as APP 5'UTR act inactive, FLuc inhib CS inactive, STAT1 activator 150, NF-kB neuron act inactive and FLuc stim CS inactive.
For COc1ccc2c(c1)C1=NN(/C(C)=C\C(C)=O)C(c3ccccc3)C1CC2 (stereo not drawn) the results were APP 5'UTR act inactive, FLuc inhib CS inactive, STAT1 activator inactive, NF-kB neuron act inactive and FLuc stim CS inactive.
